Here are results for 19 compounds from PubChem BioAssay.

Activity calls are given as the source filed them.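 Rule for the calls, unless noted: active = viability at or below 30% in both replicate assays; inconclusive = viability at or below 30% in just one of the two assays; inactive = the rest.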

Assay [1] in a line: HUVEC growth inhibition – cell-based, human, primary screen (AID 575).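 Note: 100% = median of untreated cell wells with 0.1% DMSO on each plate.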 The settings on record: HUVEC proliferation, CellTiter-Glo luminescence, 72 h; at 10 µM; stronger effect = lower value. The method, boiled down: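 Assay system: primary human umbilical vein endothelial cells / Buffer or medium: endothelial basal medium with 2% FBS plus growth supplements / Compound dosing: one dose, 10 µM final, 0.1% DMSO / Timing: 72 h treatment at 37 °C / Signal: CTG luminescence / Benchmarks: 32 DMSO-only cell-control wells (high), 32 MePR drug-control wells (low) per plate / Plate: collagen-coated 384-well format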
A general note: In ATP-based viability assays light output follows the ATP content of the culture.

Assay [2] is described as follows: growth inhibitors of H69AR lung tumor, primary screen, human, duplicate replicates (AID 580;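 active = viability at or under a set limit in both replicates, limit being median viability minus 3 SD, cut at about 48% in these data, passing the limit was not always enough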;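 note: 100% = mean luminescence of untreated wells and 0% = no signal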). The settings on record: H69AR lung tumor cells viability, ATP luminescence, 72 h; at 10 µM; stronger effect = lower value.
A short description of assay [3]: reversal of MRP1-mediated doxorubicin resistance, pilot screen, H69AR cells, doxorubicin co-treatment (AID 601;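 active = viability loss from added drug above about 55%, and viability with drug at most 40%, in both replicates, limit read from the data, passing the limit was not always enough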). The settings on record: CellTiter-Glo, 72 h, at 10 µM; for differential viability (reversal): stronger effect = higher value.
The nature of assay [4]: 384-well plate pilot, post-Golgi transport modulator project, inhibition of yeast transport mutant growth (AID 636; in the data active = inhibition above about 31%). The settings on record: absorbance 615 nm, about 18 h, stronger effect = higher value.
The nature of assay [5]: growth suppression of yeast trafficking mutant, preliminary HTS, modulators of trafficking downstream of Golgi apparatus project, 1536-format plate, OD 615 nm (AID 637; in the data active = inhibition above about 30%). The settings on record: yeast transport mutant growth, absorbance 615 nm, 18 h; stronger effect = higher value.
Setting [6] is: H69AR cells + 2 uM doxorubicin, measured here: viability with 2 uM doxorubicin, stronger effect = lower value.
Setting [7] is: H69AR cells, compound alone cytotoxicity.

Consider `CC(=O)C1=C(C)NC(=O)NC1c1cccc(O)c1` (stereo not drawn), for which the viability (commonly a read-out of living cells in per cent, often relative to untreated cells) in assay [1] is 99.8% (inactive); in assay [2] it was 94.4% (inactive); in assay [3] (setting [6]), 86.3%; in assay [3] (setting [7]) it was 94.4%. Also, the differential viability (reversal) in assay [3] (H69AR cells + 2 uM doxorubicin) is 8.07% (inactive). The results for the inhibition in assay [4] and in assay [5] were -2.93% (inactive) and 0.16% (inactive), respectively.

Regarding `COCC(=O)N(Cc1ccccc1)c1ccccn1`, the viability is 83.3% (inactive) in assay [1], 90.1% (inactive) in assay [2], 91.3% in assay [3] (setting [6]) and 90.1% in assay [3] (setting [7]). In assay [3] (H69AR cells + 2 uM doxorubicin), the differential viability (reversal) is -1.27% (inactive). Besides, the figures for the inhibition in assay [4] and in assay [5] were -5.32% (inactive) and 9.37% (inactive), respectively.

`CCOC(=O)C1CCCN(C(=O)c2cccs2)C1` (stereo not drawn): the viability in assay [1] was 96.7% (inactive); in assay [2], 98.3% (inactive); in assay [3] (setting [6]), 82.9%; in assay [3] (setting [7]), 98.3%. Also, the differential viability (reversal) in assay [3] (H69AR cells + 2 uM doxorubicin) was 15.4% (inactive). The results for the inhibition in assay [4] and in assay [5] were -6.18% (inactive) and 0.48% (inactive), respectively.

As to `CCOCCCNC(=O)C1CCCN(S(=O)(=O)CC)C1` (stereo not drawn), the viability in assay [1] is 115% (inactive); in assay [2], 94.5% (inactive); in assay [3] (setting [6]) it was 97.6%; in assay [3] (setting [7]) it was 94.5%. Further, in assay [3] (H69AR cells + 2 uM doxorubicin), the differential viability (reversal) is -3.11% (inactive). Further, the inhibition (commonly the drop in the measured response relative to a control, in per cent) was -6.53% (inactive) in assay [4] and 2.06% (inactive) in assay [5].

For the compound `CCOC(=O)CCC(=O)c1c(C)oc2ccc(OC)cc12`, the viability was 81.8% (inactive) in assay [1], 88.4% (inactive) in assay [2], 93.4% in assay [3] (setting [6]) and 88.4% in assay [3] (setting [7]). Further, in assay [3] (H69AR cells + 2 uM doxorubicin), the differential viability (reversal) was -5% (inactive). The inhibition in assay [4] was 1.04% (inactive); in assay [5], 13.3% (inactive).

As to `Cn1c(COc2ccccc2)nnc1SCC(=O)Nc1ccc(N2CCOCC2)c(Cl)c1`, the viability in assay [1] is 94.4% (inactive); in assay [2] it was 94.4% (inactive); in assay [3] (setting [6]), 82.8%; in assay [3] (setting [7]), 94.4%. In addition, in assay [3] (H69AR cells + 2 uM doxorubicin), the differential viability (reversal) was 11.6% (inactive). Moreover, the inhibition is -7.37% (inactive) in assay [4] and -0.48% (inactive) in assay [5].

For the compound `O=C1CC(C(=O)Nc2ccc(Br)cc2)C2(CCCC2)O1` (stereo not drawn), the viability in assay [1] is 109% (inactive); in assay [2], 101% (inactive); in assay [3] (setting [6]), 93.1%; in assay [3] (setting [7]) it was 101%. The differential viability (reversal) in assay [3] (H69AR cells + 2 uM doxorubicin) was 8.19% (inactive). In addition, the values for the inhibition in assay [4] and in assay [5] were -4% (inactive) and -1.75% (inactive), respectively.

Turning to `CCCSC1=C(C#N)C(c2ccccc2OCC)CC(=O)N1` (stereo not drawn), the viability in assay [1] is 79% (inactive); in assay [2] it was 90.1% (inactive); in assay [3] (setting [6]), 93.3%; in assay [3] (setting [7]), 90.1%. For the same compound, in assay [3] (H69AR cells + 2 uM doxorubicin), the differential viability (reversal) is -3.18% (inactive). Moreover, the figures for the inhibition in assay [4] and in assay [5] were -2.5% (inactive) and 3.33% (inactive), respectively.

`CC(C)[C@H](NC(=O)OC(C)(C)C)c1nnc(S(=O)(=O)Cc2c(F)cccc2Cl)o1`: the viability was 69.5% (inactive) in assay [1], 1.65% (active) in assay [2], 1.58% in assay [3] (setting [6]) and 1.65% in assay [3] (setting [7]). For the same compound, the differential viability (reversal) in assay [3] (H69AR cells + 2 uM doxorubicin) was 0.065% (inactive). Besides, the inhibition was -2.76% (inactive) in assay [4] and 9.02% (inactive) in assay [5].

In the case of `O=C(CCNC(=O)c1ccc(Br)o1)NC1CCCC1`, the viability in assay [1] is 87% (inactive); in assay [2], 95.1% (inactive); in assay [3] (setting [6]), 78.2%; in assay [3] (setting [7]), 95.1%. In addition, in assay [3] (H69AR cells + 2 uM doxorubicin), the differential viability (reversal) is 16.9% (inactive). Moreover, the results for the inhibition in assay [4] and in assay [5] were -4.4% (inactive) and 4.29% (inactive), respectively.

As to `CCCOc1ccc(C2C(C(=O)c3ccc(C)o3)=C(O)C(=O)N2Cc2cccnc2)cc1` (stereo not drawn), the viability in assay [1] was 110% (inactive); in assay [2], 97.8% (inactive); in assay [3] (setting [6]), 94%; in assay [3] (setting [7]), 97.8%. Further, the differential viability (reversal) in assay [3] (H69AR cells + 2 uM doxorubicin) is 3.76% (inactive). The inhibition is -5.79% (inactive) in assay [4] and 1.75% (inactive) in assay [5].

On to `COC(=O)c1[nH]c2c(c1C)C(=O)CC(c1cccs1)C2` (stereo not drawn), for which the viability in assay [1] was 44.9% (inactive); in assay [2], 36.7% (active); in assay [3] (setting [6]), 76%; in assay [3] (setting [7]), 36.7%. In addition, the differential viability (reversal) in assay [3] (H69AR cells + 2 uM doxorubicin) was -39.3% (inactive). In addition, the inhibition in assay [4] was -6.05% (inactive); in assay [5], 4.13% (inactive).

`Cc1ccc2c(COn3nnc4ccc(S(=O)(=O)N(C)C)cc43)cc(=O)oc2c1C`: the viability in assay [1] is 79.5% (inactive); in assay [2], 72.1% (inactive); in assay [3] (setting [6]) it was 75.6%; in assay [3] (setting [7]) it was 72.1%. Moreover, the differential viability (reversal) in assay [3] (H69AR cells + 2 uM doxorubicin) was -3.53% (inactive). Besides, the inhibition in assay [4] is -1.04% (inactive); in assay [5], 2.7% (inactive).

As to `CCn1c(SCc2cccc(C(F)(F)F)c2)nnc1-c1ccco1`, the viability in assay [1] is 93.9% (inactive); in assay [2], 90.1% (inactive); in assay [3] (setting [6]) it was 81.1%; in assay [3] (setting [7]) it was 90.1%. For the same compound, the differential viability (reversal) in assay [3] (H69AR cells + 2 uM doxorubicin) is 9% (inactive). In addition, the inhibition in assay [4] is -5.2% (inactive); in assay [5], -0.16% (inactive).

As for `CCN(c1ccccc1)S(=O)(=O)c1ccc(F)cc1C`, the viability in assay [1] is 86.5% (inactive); in assay [2] it was 90.4% (inactive); in assay [3] (setting [6]), 83.2%; in assay [3] (setting [7]), 90.4%. Further, in assay [3] (H69AR cells + 2 uM doxorubicin), the differential viability (reversal) was 7.2% (inactive). In addition, the inhibition in assay [4] was -1.04% (inactive); in assay [5], -5.71% (inactive).

On to `CN1CCN(C(=O)CN(Cc2ccc(Cl)cc2)S(C)(=O)=O)CC1`, for which the viability is 93.3% (inactive) in assay [1], 94.5% (inactive) in assay [2], 95.8% in assay [3] (setting [6]) and 94.5% in assay [3] (setting [7]). In addition, the differential viability (reversal) in assay [3] (H69AR cells + 2 uM doxorubicin) was -1.31% (inactive). In addition, the inhibition in assay [4] is -1.45% (inactive); in assay [5] it was 4.44% (inactive).

On to `CCCC(=O)Nc1ccccc1NC(=O)CCC`, for which the viability is 108% (inactive) in assay [1], 96% (inactive) in assay [2], 88.8% in assay [3] (setting [6]) and 96% in assay [3] (setting [7]). Also, the differential viability (reversal) in assay [3] (H69AR cells + 2 uM doxorubicin) is 7.25% (inactive). Also, the inhibition in assay [4] was -2.24% (inactive); in assay [5], -2.38% (inactive).

Consider `Cc1cnn(C(=S)NCc2ccco2)c1`, for which the viability in assay [1] is 70.2% (inactive); in assay [2] it was 84.5% (inactive); in assay [3] (setting [6]) it was 90.1%; in assay [3] (setting [7]) it was 84.5%. Moreover, the differential viability (reversal) in assay [3] (H69AR cells + 2 uM doxorubicin) is -5.57% (inactive). The inhibition in assay [4] is 2.24% (inactive); in assay [5], -4.92% (inactive).

On to `N#Cc1c(SCC(=O)N2CCOCC2)nsc1SCC(=O)N1CCOCC1`, for which the viability is 97.7% (inactive) in assay [1], 97.2% (inactive) in assay [2], 85.7% in assay [3] (setting [6]) and 97.2% in assay [3] (setting [7]). Also, the differential viability (reversal) in assay [3] (H69AR cells + 2 uM doxorubicin) is 11.5% (inactive). The inhibition in assay [4] is -1.3% (inactive); in assay [5] it was -3.02% (inactive).
